{
  "source": "paper PMC13435124",
  "about": "(The FASEB Journal, 2026)",
  "key": {"[1]": {"tested_on": "Aβ40 and Aβ42 peptide levels in N2a-APPswe cells", "experiment": "Aβ40 and Aβ42 peptide levels in N2a cell supernatants", "assay_type": "cell-based, mouse", "conditions": "250 μM, 24 h", "method_in_brief": "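N2a-wt and N2a-APPswe cells left untreated or exposed to test compound at 250 μM for 24 h. Aβ40 and Aβ42 peptides quantified by ELISA.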"}, "[2]": {"tested_on": "HMOX1 in N2a-APPswe cells", "experiment": "HMOX1 protein levels, western blot", "assay_type": "cell-based, mouse", "conditions": "250 μM, 24 h, vs control", "method_in_brief": "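N2a-APPswe cells treated 24 h with test compound at 250 μM. HMOX1 detected by western blot after milk blocking 1 h RT; anti-HMOX1 1:1000 in 5% BSA/TBS-T overnight at 4°C, then HRP secondary 1 h RT.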"}, "[3]": {"tested_on": "BV-2 cells exposed to LPS", "experiment": "iNOS and pro-IL-1β protein in LPS-stimulated microglia, western blot", "assay_type": "cell-based, mouse", "conditions": "BV-2, 250 μM, LPS 50 ng/mL, 24 h", "method_in_brief": "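BV-2 cells given test compound at 250 μM, LPS 50 ng/mL added 30 min later, for 24 h. iNOS and pro-IL-1β protein measured by western blot. Mean ± SEM of four independent experiments, relative to untreated control.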"}, "[4]": {"tested_on": "BV-2 cells exposed to LPS", "experiment": "Nitric oxide production", "assay_type": "cell-based, mouse", "conditions": "BV-2, 250 μM, LPS 50 ng/mL, 24 h", "method_in_brief": "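BV-2 microglia given test compound at 250 μM, then LPS 50 ng/mL 30 min later, for 24 h. Nitrite measured in supernatants by Griess assay at 550 nm against a sodium nitrite standard curve. Mean ± SEM of four independent experiments, relative to untreated control.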"}, "BV-2 cells": {"tested_on": "BV-2 cells", "experiment": "Cell metabolism, Alamar Blue", "assay_type": "cell-based, mouse", "conditions": "24 h, Alamar Blue (Figure S1B)", "method_in_brief": "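Cells exposed 24 h to test compound at 500, 250, 100, 50 or 5 μM, DMSO final up to 0.1% v/v. Resazurin 50 μM in PBS added 3 h before the end. Absorbance read at 570 nm with 620 nm reference. Highest nontoxic concentration chosen from metabolic capacity.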"}, "[5]": {"tested_on": "Nrf2 activation in KeratinoSens cells", "experiment": "KeratinoSens reporter gene assay", "assay_type": "cell-based", "conditions": "6 h; Iso 250 μM, DMF 50 μM", "method_in_brief": "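KeratinoSens ARE-luciferase cells (passage ≤22) plated at 1.0 × 10^4 per well in triplicate; after 24 h switched to DMEM with 1% FBS, no geneticin. Wortmannin 500 nM added 1 h before test compound at 250 μM; DMF 50 μM as positive control; DMSO ≤0.1%. After 6 h, Alamar Blue (4 h, 37°C), then luciferase read as fold over DMSO. Three independent experiments in triplicate.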"}, "[6]": {"experiment": "Pharmacokinetics after intranasal administration", "assay_type": "in vivo, mouse", "conditions": "for Kp: B6C3F1, mouse, inhaled or intranasal, 100 mg/kg; for AUC t / AUCinf: WT mice", "method_in_brief": "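WT B6C3F1 mice (25–30 g), acclimatised ≥7 days with food and water ad libitum, given test compound intranasally at 100 mg/kg. Plasma, brain and lung sampled at 5, 15, 30, 60, 120 and 180 min; n = 4. AUCt and AUCinf derived from concentration–time profiles.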"}, "APP/PS1 female mice [7]": {"tested_on": "APP/PS1 female mice", "experiment": "Behavioral tests in 6-month-old females", "assay_type": "in vivo, mouse", "conditions": "intranasal 50 mg/kg, 1 month"}, "APP/PS1 female mice [8]": {"tested_on": "APP/PS1 female mice", "experiment": "Aβ40 and Aβ42 levels in brain and plasma of 6-month-old females", "assay_type": "in vivo, mouse", "conditions": "1 month", "method_in_brief": "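WT and APP/PS1 females given PBS vehicle or test compound at 50 mg/kg (APP/PS1 only) intranasally, without anaesthesia, by micropipette for 1 month; groups of 5 per arm. Brain Aβ40 and Aβ42 quantified. Mean ± SEM of five to six animals.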"}, "APP/PS1 female mice [9]": {"tested_on": "APP/PS1 female mice", "experiment": "Brain protein levels of 6-month-old females, western blot", "assay_type": "in vivo, mouse", "conditions": "50 mg/kg, 1 month", "method_in_brief": "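Females received PBS or test compound at 50 mg/kg (APP/PS1 only) intranasally for 1 month. Brain hAPP, BACE1, iNOS, pro-IL-1β, HMOX1 and p44/42 MAPK assessed by western blot, with milk or BSA (phospho) blocking 1 h RT. Mean ± SEM of five animals; one-way ANOVA with Dunnett's or Tukey's test, p < 0.05.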"}, "APP/PS1 female mice [10]": {"tested_on": "APP/PS1 female mice", "experiment": "Demographic and metabolic parameters of 6-month-old females", "assay_type": "in vivo, mouse", "conditions": "6-month-old APP/PS1 females, 50 mg/kg, 1 month", "method_in_brief": "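WT and APP/PS1 females given PBS vehicle or test compound at 50 mg/kg (APP/PS1 only) intranasally for 1 month. Recorded body weight, adipose tissue weight, fasting glucose and triglycerides. Mean ± SEM of five to six animals.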"}, "WT and APP/PS1 male mice": {"tested_on": "WT and APP/PS1 male mice", "experiment": "Body weight and metabolic parameters of 11-month-old males", "assay_type": "in vivo, mouse", "conditions": "1 month"}, "APP/PS1 male mice [11]": {"tested_on": "APP/PS1 male mice", "experiment": "Y-maze test", "assay_type": "in vivo, mouse", "conditions": "100 mg/kg, 1 month", "method_in_brief": "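Behavioural testing in 10-month-old APP/PS1 and WT littermate males, randomised n = 5 per group. Intranasal PBS or test compound at 100 mg/kg for 1 month. Distance travelled also recorded.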"}, "APP/PS1 male mice [12]": {"tested_on": "APP/PS1 male mice", "experiment": "Aβ40 and Aβ42 levels in cortex, hippocampus and plasma", "assay_type": "in vivo, mouse", "conditions": "11-month-old APP/PS1 males, 100 mg/kg, 1 month", "method_in_brief": "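APP/PS1 and WT littermate males aged 10 months, randomised to groups of n = 5. PBS vehicle or test compound at 100 mg/kg given intranasally for 1 month. At 11 months, Aβ40 and Aβ42 measured in cortex, hippocampus and plasma; plasma Aβ42/Aβ40 ratio derived. Mean ± SEM of five animals.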"}, "[13]": {"conditions": "cited from earlier work; for dose-normalized AUC t in plasma: oral"}, "[14]": {"conditions": "6-month-old APP/PS1 females + Iso 50 mg/kg"}, "[15]": {"conditions": "6-month-old APP/PS1 females, 50 mg/kg, vs untreated"}, "[16]": {"conditions": "APP/PS1 males, not statistically significant"}},
  "note": "Like-named read-outs stand apart in the source and are kept apart here. Marks after values point to notes of the source that are not given here.",
  "data": [
    {"smiles": "CC=Cc1ccc(O)c(OC)c1", "note": "[Iso, 2‐methoxy‐4‐(prop‐1‐en‐1‐yl) phenol]", "values": [
      {"measurement": "Aβ42 peptide levels", "setting": "[1]", "value": "no effect was observed"},
      {"measurement": "Aβ40 levels", "setting": "[1]; vs untreated cells", "value": "significantly decreased"},
      {"measurement": "HMOX1 protein levels", "setting": "[2]", "value": "significant increase"},
      {"measurement": "LPS-induced iNOS protein levels", "setting": "[3]", "value": "reduced"},
      {"measurement": "LPS-induced pro-IL-1β protein levels", "setting": "[3]", "value": "reduced"},
      {"measurement": "LPS-triggered nitrite production", "setting": "[4]", "value": "significantly decreased"},
      {"measurement": "highest nontoxic concentration tested", "setting": "BV-2 cells", "value": 250, "unit": "µM"},
      {"measurement": "Nrf2 activation (luciferase induction)", "setting": "[5]", "value": "induced Nrf2 activation"},
      {"measurement": "Kp", "setting": "[6]; brain and plasma", "value": 0.23},
      {"measurement": "Kp", "setting": "[6]; lung and plasma", "value": 6.73},
      {"measurement": "AUC t", "setting": "[6]; brain, intranasal 100 mg/kg", "value": "140.87 ^c μg.min/g"},
      {"measurement": "AUCinf", "setting": "[6]; brain, intranasal 100 mg/kg", "value": "142.15 ^c μg.min/g"},
      {"measurement": "dose-normalized AUC t in plasma", "setting": "[6]; intranasal 100 mg/kg, mice", "value": 5.99, "unit": "µg·min/mL/kg"},
      {"measurement": "dose-normalized AUCinf in plasma", "setting": "[6]; intranasal 100 mg/kg, mice", "value": 6.04, "unit": "µg·min/mL/kg"},
      {"measurement": "AUC t", "setting": "[6]; lung, intranasal 100 mg/kg", "value": "4030.85 ^c μg.min/g"},
      {"measurement": "AUCinf", "setting": "[6]; lung, intranasal 100 mg/kg", "value": "4091.75 ^c μg.min/g"},
      {"measurement": "behavior (hot plate, open field, fear conditioning)", "setting": "APP/PS1 female mice [7]", "value": "no relevant behavioral alterations were observed"},
      {"measurement": "plasma Aβ40 levels", "setting": "APP/PS1 female mice [8]; [14]", "value": "72.29 ± 7.271", "unit": "picograms per milliliter"},
      {"measurement": "plasma Aβ42 levels", "setting": "APP/PS1 female mice [8]; [14]", "value": "83.88 ± 9.498", "unit": "picograms per milliliter"},
      {"measurement": "brain Aβ40 levels", "setting": "APP/PS1 female mice [8]; [15]", "value": "decreased"},
      {"measurement": "brain Aβ42 levels", "setting": "APP/PS1 female mice [8]; [15]", "value": "decreased"},
      {"measurement": "decrease in brain p44/42 MAPK phosphorylated levels", "setting": "APP/PS1 female mice [9]; 6-month-old APP/PS1 females", "value": "reverted"},
      {"measurement": "increase in brain HMOX1 protein levels", "setting": "APP/PS1 female mice [9]; 6-month-old APP/PS1 mice, p = 0.068", "value": 1.5, "unit": "fold"},
      {"measurement": "brain APP protein levels", "setting": "APP/PS1 female mice [9]; 6-month-old mice", "value": "not altered"},
      {"measurement": "adipose tissue weight", "setting": "APP/PS1 female mice [10]", "value": "did not reduce"},
      {"measurement": "triglycerides", "setting": "WT and APP/PS1 male mice; 11-month-old APP/PS1 males, 100 mg/kg", "value": "reduction"},
      {"measurement": "adipose tissue weight", "setting": "WT and APP/PS1 male mice; 11-month-old WT and APP/PS1 males, 100 mg/kg", "value": "trend toward a decrease"},
      {"measurement": "decrease in body weight", "setting": "WT and APP/PS1 male mice; 11-month-old males, intranasal 100 mg/kg", "value": "< 15", "unit": "%"},
      {"measurement": "Y-maze entries in the novel arm", "setting": "APP/PS1 male mice [11]; [16]", "value": "reversed this trend"},
      {"measurement": "Y-maze time spent in the novel arm", "setting": "APP/PS1 male mice [11]; [16]", "value": "reversed this trend"},
      {"measurement": "Y-maze distance traveled", "setting": "APP/PS1 male mice [11]; males", "value": "not affected"},
      {"measurement": "cortex Aβ40 levels", "setting": "APP/PS1 male mice [12]", "value": "no alterations observed"},
      {"measurement": "cortex Aβ42 levels", "setting": "APP/PS1 male mice [12]", "value": "no alterations observed"},
      {"measurement": "hippocampus Aβ40 levels", "setting": "APP/PS1 male mice [12]", "value": "no alterations observed"},
      {"measurement": "hippocampus Aβ42 levels", "setting": "APP/PS1 male mice [12]", "value": "no alterations observed"},
      {"measurement": "plasma Aβ40 levels", "setting": "APP/PS1 male mice [12]", "value": "decreased"},
      {"measurement": "plasma Aβ42 levels", "setting": "APP/PS1 male mice [12]", "value": "decreased"},
      {"measurement": "plasma Aβ42/Aβ40 ratio", "setting": "APP/PS1 male mice [12]; not significant", "value": "partial increase"},
      {"measurement": "alpha half-life distribution time", "setting": "[13]; after intravenous dosing", "value": "7 to 10", "unit": "min"},
      {"measurement": "steady-state apparent volume of distribution", "setting": "[13]; after intravenous dosing", "value": "11 to 25.2", "unit": "L/kg"},
      {"measurement": "dose-normalized AUCinf in plasma", "setting": "[13]; intravenous 35 mg/kg, mice", "value": 6.76, "unit": "µg·min/mL/kg"},
      {"measurement": "dose-normalized AUC t in plasma", "setting": "[13]; first listed of doses 35, 70 and 140 mg/kg, mice", "value": 1.91, "unit": "µg·min/mL/kg"},
      {"measurement": "dose-normalized AUC t in plasma", "setting": "[13]; second listed of doses 35, 70 and 140 mg/kg, mice", "value": 1.68, "unit": "µg·min/mL/kg"},
      {"measurement": "dose-normalized AUC t in plasma", "setting": "[13]; third listed of doses 35, 70 and 140 mg/kg, mice", "value": 1.45, "unit": "µg·min/mL/kg"}
    ]}
  ]
}
